Assay results as given in ChEMBL document CHEMBL3862014, “Synthesis and anti-inflammatory activity of paeonol analogues in the murine model of complete Freund's adjuvant induced arthritis” (Bioorg Med Chem Lett, 2016).
Activity calls are given as the source filed them. The calls are words filed in the database; no cut-off is given here.

Columns and labels:
[1] = tested on: Mus musculus; test: Antiinflammatory activity in Kunming mouse CFA-induced arthritis model assessed as COX-2 level in serum at 100 mg/kg/day, po for 1 week administered on day 8 post CFA induction by ELISA (reference value: 85.3 +/- 0.1 ng/L); type: functional
[2] = tested on: Mus musculus; test: Antioxidant activity in Kunming mouse CFA-induced arthritis model assessed as total antioxidant capacity in serum at 100 mg/kg/day, po for 1 week administered on day 8 post CFA induction by ELISA (reference value: 2.9 +/- 0.5 U/ml); type: functional
[3] = tested on: Mus musculus; test: Antioxidant activity in Kunming mouse CFA-induced arthritis model assessed as superoxide dismutase activity in serum at 100 mg/kg/day, po for 1 week administered on day 8 post CFA induction by ELISA (reference value: 66.7 +/- 0.9 U/ml); type: functional
[4] = tested on: Mus musculus; test: Antiinflammatory activity in Kunming mouse CFA-induced arthritis model assessed as inhibition of paw swelling at 25 mg/kg/day, po for 1 week administered on day 8 post CFA induction measured every 2 days during compound dosing; type: functional, organism-based
Summary of the method: (§1)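 Dosing began seven days after the model was established, at 100 mg·kg⁻¹·d⁻¹ (high) or 25 mg·kg⁻¹·d⁻¹ (low). Inhibition of paw swelling was expressed in %, with celecoxib as reference group.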

[5] = tested on: Mus musculus; test: Antiinflammatory activity in Kunming mouse CFA-induced arthritis model assessed as PGE2 level in serum at 25 mg/kg/day, po for 1 week administered on day 8 post CFA induction by ELISA (reference value: 207 +/- 2.1 ng/L); type: functional
[6] = tested on: Mus musculus; test: Antiinflammatory activity in Kunming mouse CFA-induced arthritis model assessed as PGE2 level in serum at 100 mg/kg/day, po for 1 week administered on day 8 post CFA induction by ELISA (reference value: 207 +/- 2.1 ng/L); type: functional
[7] = tested on: Mus musculus; test: Antiinflammatory activity in Kunming mouse CFA-induced arthritis model assessed as inhibition of paw swelling at 100 mg/kg/day, po for 1 week administered on day 8 post CFA induction measured every 2 days during compound dosing; type: functional; summary of the method: as §1
[8] = tested on: Mus musculus; test: Antioxidant activity in Kunming mouse CFA-induced arthritis model assessed as malondialdehyde level in serum at 100 mg/kg/day, po for 1 week administered on day 8 post CFA induction by ELISA (reference value: 15.5 +/- 1.1 nmol/ml); type: functional
[9] = Antioxidant activity assessed as hydroxyl radical scavenging activity measured 10 mins after H2O2 addition by pyronin B dye based assay; type: functional
Summary of the method: (§2)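 In vitro radical scavenging was reported as IC50 (mM) alongside a positive control. Data are mean ± s, n = 6, with experiments run in triplicate.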

[10] = Antioxidant activity assessed as superoxide radical scavenging activity measured every 30 secs for 6 mins in presence of superoxide generator pyrogallol; type: functional; summary of the method: as §2
[11] = tested on: Mus musculus; test: Antiinflammatory activity in Kunming mouse CFA-induced arthritis model assessed as COX-2 level in serum at 25 mg/kg/day, po for 1 week administered on day 8 post CFA induction by ELISA (reference value: 85.3 +/- 0.1 ng/L); type: functional
[12] = tested on: Mus musculus; test: Antioxidant activity in Kunming mouse CFA-induced arthritis model assessed as superoxide dismutase activity in serum at 25 mg/kg/day, po for 1 week administered on day 8 post CFA induction by ELISA (reference value: 66.7 +/- 0.9 U/ml); type: functional
[13] = Antioxidant activity assessed as ABTS radical scavenging activity after 6 mins by spectrophotometric analysis; type: functional; summary of the method: as §2
[14] = tested on: Mus musculus; test: Antioxidant activity in Kunming mouse CFA-induced arthritis model assessed as total antioxidant capacity in serum at 25 mg/kg/day, po for 1 week administered on day 8 post CFA induction by ELISA (reference value: 2.9 +/- 0.5 U/ml); type: functional
[15] = tested on: Mus musculus; test: Antioxidant activity in Kunming mouse CFA-induced arthritis model assessed as malondialdehyde level in serum at 25 mg/kg/day, po for 1 week administered on day 8 post CFA induction by ELISA (reference value: 15.5 +/- 1.1 nmol/ml); type: functional
[16] = Antioxidant activity assessed as DPPH radical scavenging activity incubated for 30 mins in dark; type: functional; summary of the method: as §2
[17] = tested on: Mus musculus; test: Antioxidant activity in Kunming mouse CFA-induced arthritis model assessed as malondialdehyde level in serum at 30 mg/kg/day, po for 1 week administered on day 8 post CFA induction by ELISA (reference value: 15.5 +/- 1.1 nmol/ml); type: functional
[18] = tested on: Mus musculus; test: Antiinflammatory activity in Kunming mouse CFA-induced arthritis model assessed as COX-2 level in serum at 30 mg/kg/day, po for 1 week administered on day 8 post CFA induction by ELISA (reference value: 85.3 +/- 0.1 ng/L); type: functional
[19] = tested on: Mus musculus; test: Antiinflammatory activity in Kunming mouse CFA-induced arthritis model assessed as inhibition of paw swelling at 30 mg/kg/day, po for 1 week administered on day 8 post CFA induction measured every 2 days during compound dosing; type: functional, organism-based
[20] = tested on: Mus musculus; test: Antioxidant activity in Kunming mouse CFA-induced arthritis model assessed as superoxide dismutase activity in serum at 30 mg/kg/day, po for 1 week administered on day 8 post CFA induction by ELISA (reference value: 66.7 +/- 0.9 U/ml); type: functional
[21] = tested on: Mus musculus; test: Antioxidant activity in Kunming mouse CFA-induced arthritis model assessed as total antioxidant capacity in serum at 30 mg/kg/day, po for 1 week administered on day 8 post CFA induction by ELISA (reference value: 2.9 +/- 0.5 U/ml); type: functional
[22] = tested on: Mus musculus; test: Antiinflammatory activity in Kunming mouse CFA-induced arthritis model assessed as PGE2 level in serum at 30 mg/kg/day, po for 1 week administered on day 8 post CFA induction by ELISA (reference value: 207 +/- 2.1 ng/L); type: functional
[23] = Solubility of the compound in water; type: physicochemical; conditions: buffer
[24] = tested on: Mus musculus; test: Antiinflammatory activity in Kunming mouse CFA-induced arthritis model assessed as inhibition of paw swelling at 100 mg/kg/day, po for 1 week administered on day 8 post CFA induction measured after day 3 during compound dosing; type: functional, organism-based; summary of the method: as §1

SMILES | IC50 [9] | IC50 [10] | IC50 [13] | IC50 [16] | also measured
CCCCCCCCCCCCCCCCOc1cc(OC)c(Br)cc1C(C)=O | 0.1 mM | 1.8 mM | 4.6 mM | 6.5 mM | Activity [1]: 64.7 ng/L; Activity [2]: 11.6 U/ml; Activity [3]: 76.2 U/ml; inhibition [4]: Active; Activity [5]: 189.3 ng/L; Activity [6]: 150.1 ng/L; inhibition in vivo at 100 mg/kg/day [7]: 45%; Activity [8]: 5.8 nmol/mL; Activity [11]: 63.9 ng/L; Activity [12]: 73.9 U/ml; Activity [14]: 6.5 U/ml; Activity [15]: 7.5 nmol/mL
Cc1ccc(-c2cc(C(F)(F)F)nn2-c2ccc(S(N)(=O)=O)cc2)cc1 [CELECOXIB] | – | – | – | – | Activity [17]: 7.3 nmol/mL; Activity [18]: 61.6 ng/L; inhibition [19]: Active; Activity [20]: 78 U/ml; Activity [21]: 6.3 U/ml; Activity [22]: 135.3 ng/L
CCCCCCCCCCCCCCOc1cc(OC)c(Br)cc1C(C)=O | 13.2 mM | 6.8 mM | 8.7 mM | 16.1 mM | –
CCCCCCCCCCCCCCOc1cc(OC)ccc1C(C)=O | 57 mM | 35.9 mM | 38 mM | 43.6 mM | –
CCCCCCCCCCOc1cc(OC)c(Br)cc1C(C)=O | 29.7 mM | 15 mM | 34.7 mM | 35.1 mM | –
CCCCCCCCOc1cc(OC)ccc1C(C)=O | 69.4 mM | 21.2 mM | 38.3 mM | 40 mM | –
CCCCCCCCCCCCCCCCOc1cc(OC)ccc1C(C)=O | 61.5 mM | 39.4 mM | 36.3 mM | 39.4 mM | Activity [1]: 64.4 ng/L; Activity [2]: 16.9 U/ml; Activity [3]: 80.7 U/ml; inhibition [4]: Active; Activity [5]: 182.2 ng/L; Activity [6]: 159.4 ng/L; inhibition in vivo at 100 mg/kg/day [7]: 65%; Activity [8]: 8.8 nmol/mL; Activity [11]: 65.2 ng/L; Activity [12]: 72.1 U/ml; inhibition [24]: Active; Activity [14]: 11.1 U/ml; Activity [15]: 9.7 nmol/mL
CCCCCCCCCCCCOc1cc(OC)c(Br)cc1C(C)=O | 23.1 mM | 10.6 mM | 32.7 mM | 29.5 mM | –
CCCCCCCCCCCCOc1cc(OC)ccc1C(C)=O | 65.6 mM | 28.5 mM | 40.7 mM | 37.4 mM | –
CCCCCCOc1cc(OC)ccc1C(C)=O | 84.4 mM | 18 mM | 42.1 mM | 42.6 mM | –
CCCCCCCCCCOc1cc(OC)ccc1C(C)=O | 57.4 mM | 26.6 mM | 41.7 mM | 40.1 mM | –

Continued, in another order:

IC50 [9] | IC50 [10] | IC50 [13] | IC50 [16] | SMILES | also measured
56.9 mM | 38.2 mM | 34.1 mM | 42.3 mM | CCCCOc1cc(OC)c(Br)cc1C(C)=O | –
0.2 mM | 5.8 mM | 16 mM | 42.8 mM | COc1ccc(C(C)=O)c(O)c1 [PAEONOL] | Activity [1]: 61.1 ng/L; Activity [2]: 4.1 U/ml; solubility [23]: Soluble; Activity [3]: 68.1 U/ml; inhibition [4]: Active; Activity [5]: 155.5 ng/L; Activity [6]: 137.1 ng/L; inhibition [7]: Active; Activity [8]: 7.9 nmol/mL; Activity [11]: 66.2 ng/L; Activity [12]: 62.5 U/ml; Activity [14]: 4.6 U/ml; Activity [15]: 8.9 nmol/mL
53.1 mM | 34 mM | 35.7 mM | 42.4 mM | CCCCCCOc1cc(OC)c(Br)cc1C(C)=O | –
0.2 mM | 0.6 mM | 0.3 mM | 0.2 mM | Cc1c(C)c2c(c(C)c1O)CCC(C)(C(=O)O)O2 (centres undefined) [TROLOX] | –
3 mM | 15.6 mM | 31.4 mM | 41.8 mM | COc1cc(O)c(C(C)=O)cc1Br | Activity [1]: 57.6 ng/L; Activity [2]: 6 U/ml; Activity [3]: 78.1 U/ml; inhibition [4]: Active; Activity [5]: 179.5 ng/L; Activity [6]: 142.3 ng/L; inhibition [7]: Active; Activity [8]: 6.4 nmol/mL; Activity [11]: 65.4 ng/L; Activity [12]: 76.3 U/ml; Activity [14]: 3.8 U/ml; Activity [15]: 9.9 nmol/mL
57.7 mM | 37.9 mM | 36 mM | 46.8 mM | CCOc1cc(OC)c(Br)cc1C(C)=O | solubility [23]: Soluble
57.2 mM | 15.6 mM | 36.3 mM | 43.3 mM | CCCCOc1cc(OC)ccc1C(C)=O | –
35.3 mM | 6.6 mM | 37.7 mM | 39.6 mM | CCOc1cc(OC)ccc1C(C)=O | solubility [23]: Soluble
38.1 mM | 30.9 mM | 32 mM | 39 mM | CCCCCCCCOc1cc(OC)c(Br)cc1C(C)=O | –
